We go through three molecules from PMC8800389 (Neuron, 2020).

Numbering of substitutions follows the chain as printed.

One data set concerns the target T1, PPIL1 (Homo sapiens, UniProt Q9Y3C6).
T1 sequence (Q9Y3C6 1-166): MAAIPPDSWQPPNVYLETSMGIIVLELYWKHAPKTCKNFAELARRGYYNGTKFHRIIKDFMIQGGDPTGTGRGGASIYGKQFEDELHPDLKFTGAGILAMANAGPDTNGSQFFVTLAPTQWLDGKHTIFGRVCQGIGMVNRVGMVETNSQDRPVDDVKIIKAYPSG
In kind it is biochemical. The following applies: catalytic concentrations of PPIL1 WT, 25 mM sodium phosphate, 100 mM NaCl, 1 mM dithiothreitol, 5% D2O, pH 7.0, 950 MHz; Figure S6I. The procedure, abridged: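 Substrate: uniformly 15N-labeled PRP17 peptide (residues 84–101), made as a His-SUMO fusion in BL21(DE3) in 15N minimal medium. Induction was 1 mM IPTG, 37 °C, 8 h. Ni-NTA, SUMO protease cleavage (30 °C, 6 h) and C18 reverse-phase HPLC followed, then lyophilisation. ZZ mixing times 120 (×2), 150, 200, 250 (×2), 350, 450, 600 and 750 ms on a TXO cryoprobe.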

Data set [1] in a line: cis/trans conformation of the PRP17 Gly94-Pro95 bond by 1H-13C HSQC. The class given is physicochemical. The following applies: 500 μM peptide in PBS (pH 7.4), 5 % v/v D2O, 750 MHz.
Data set [2] concerns the target T2, PPIL1 p.T107A, purified recombinant (human, UniProt Q9Y3C6 1-166, p.T107A).
T2 sequence (looked up): T1 sequence (Q9Y3C6 1-166) with T107A
The data set can be described thus: SPR. (SPR reads the build-up and loss of mass on a sensor chip optically.)

Consider TYETMFAPEFGPENPFRT, for which, at PPIL1, the “proline isomerization by PPIL1 WT (ZZ exchange)” value was “This was also confirmed”.

On to Ac-FAPEFGPENPFRT-NH2, for which the Gly94-Pro95 bond conformation result in data set [1] was “present in both cis and trans conformations”.

B1: N-terminal GST tagged SKIP 59–129 (domain or fragment, UniProt Q13573 59-129, looked up)
chain: GDGGAFPEIHVAQYPLDMGRKKKMSNALAIQVDSEGKIKYDAIARQGQSKDKVIYSKYTDLVPKEVMNADD
On to B1, for which the binding result in data set [2] is “binds”.
